In ChEMBL document CHEMBL3112482, “Nonclassical antifolates, part 5. Benzodiazepine analogs as a new class of DHFR inhibitors: synthesis, antitumor testing and molecular modeling study” (Eur J Med Chem, 2014):
pIC50: −log10 of the molar value.

Experiments:
SK-MEL-28 = experiment: Growth inhibition of human SK-MEL-28 cells at 10 uM after 48 hrs; type: functional; conditions: SK-MEL-28, 48 h, read-out: GI
Outline: (§1)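 NCI 60-cell-line disease-oriented human tumor panel, single-dose primary screen at 10 µM. Data given as mean-graph percent growth of treated cells, reported as percent growth inhibition (GI %).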

OVCAR-8 = experiment: Growth inhibition of human OVCAR8 cells at 10 uM after 48 hrs; type: functional; conditions: OVCAR-8, 48 h, read-out: GI
Outline: (§2)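 Single-dose primary screen in the NCI 60 human tumour cell line panel, run at the NCI facility. The panel covers nine subpanels: leukaemia, non-small cell lung, colon, CNS, melanoma, ovarian, renal, prostate and breast. Read-out was percent growth of treated cells, shown as a mean graph and reported as percent growth inhibition.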

SW-620 = experiment: Growth inhibition of human SW620 cells at 10 uM after 48 hrs; type: functional; conditions: SW-620, 48 h, read-out: GI; outline: as §1
SNB-75 = experiment: Growth inhibition of human SNB75 cells at 10 uM after 48 hrs; type: functional; conditions: SNB-75, 48 h, read-out: GI; outline: as §1
[1] = Cytotoxicity against human prostate cancer cells at 10 uM after 48 hrs; type: functional; conditions: Cancer cell lines
786-0 = experiment: Growth inhibition of human 786-0 cells at 10 uM after 48 hrs; type: functional; conditions: 786-0, 48 h, read-out: GI; outline: as §2
T47D = experiment: Growth inhibition of human T47D cells at 10 uM after 48 hrs; type: functional; conditions: read-out: GI; outline: as §1
Dihydrofolate reductase = target: T1, Dihydrofolate reductase (Bos taurus, UniProt P00376); experiment: Inhibition of bovine liver DHFR measured for every 1 min of 10 mins
T1 sequence (P00376 whole entry): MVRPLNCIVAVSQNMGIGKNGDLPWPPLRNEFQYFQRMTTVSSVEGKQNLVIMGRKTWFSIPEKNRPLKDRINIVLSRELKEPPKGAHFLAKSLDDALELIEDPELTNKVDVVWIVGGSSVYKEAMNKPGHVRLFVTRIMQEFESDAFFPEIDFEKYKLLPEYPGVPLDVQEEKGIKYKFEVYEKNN

TK-10 = experiment: Growth inhibition of human TK10 cells at 10 uM after 48 hrs; type: functional; conditions: TK-10, 48 h, read-out: GI; outline: as §1
MDA-MB-231 = experiment: Growth inhibition of human MDA-MB-231 cells at 10 uM after 48 hrs; type: functional; conditions: MDA-MB-231, 48 h, read-out: GI; outline: as §2
NCI-H226 = experiment: Growth inhibition of human NCI-H226 cells at 10 uM after 48 hrs; type: functional; conditions: NCI-H226, 48 h, read-out: GI; outline: as §2
SF-268 = experiment: Growth inhibition of human SF268 cells at 10 uM after 48 hrs; type: functional; conditions: SF-268, 48 h, read-out: GI; outline: as §1
OVCAR-3 = experiment: Growth inhibition of human OVCAR3 cells at 10 uM after 48 hrs; type: functional; conditions: OVCAR-3, 48 h, read-out: GI; outline: as §2
HT-29 = experiment: Growth inhibition of human HT-29 cells at 10 uM after 48 hrs; type: functional; conditions: HT-29, 48 h, read-out: GI; outline: as §2
HL-60(TB) = experiment: Growth inhibition of human HL-60(TB) cells at 10 uM after 48 hrs; type: functional; conditions: HL-60, 48 h, read-out: GI
Outline: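 NCI 60-cell-line human tumour panel covering nine subpanels (leukaemia, non-small cell lung, colon, CNS, melanoma, ovarian, renal, prostate, breast), run at the NCI facility. Primary screen tested a single dose of each compound. Read-out was percent growth of treated cells versus untreated cells, reported from the mean graph as percentage growth inhibition.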

PC-3 = experiment: Growth inhibition of human PC3 cells at 10 uM after 48 hrs; type: functional; conditions: PC-3, 48 h, read-out: GI; outline: as §2
MOLT-4 = experiment: Growth inhibition of human MOLT4 cells at 10 uM after 48 hrs; type: functional; conditions: MOLT-4, 48 h, read-out: GI; outline: as §2
[2] = Growth inhibition of human OVCAR5 cells at 10 uM after 48 hrs; type: functional; conditions: OVCAR-5, 48 h, read-out: GI; outline: as §2
[3] = Growth inhibition of human Hs 578T cells at 10 uM after 48 hrs; type: functional; conditions: read-out: GI; outline: as §2
NCI-H322M = experiment: Growth inhibition of human NCI-H322M cells at 10 uM after 48 hrs; type: functional; conditions: read-out: GI; outline: as §2
SK-OV-3 = experiment: Growth inhibition of human SKOV3 cells at 10 uM after 48 hrs; type: functional; conditions: SK-OV-3, 48 h, read-out: GI; outline: as §1
IGROV-1 = experiment: Growth inhibition of human IGROV1 cells at 10 uM after 48 hrs; type: functional; conditions: IGROV-1, 48 h, read-out: GI; outline: as §2
[4] = Growth inhibition of human EKVX cells at 10 uM after 48 hrs; type: functional; conditions: read-out: GI; outline: as §2
SNB-19 = experiment: Growth inhibition of human SNB19 cells at 10 uM after 48 hrs; type: functional; conditions: SNB-19, 48 h, read-out: GI; outline: as §1
[5] = Growth inhibition of human OVCAR4 cells at 10 uM after 48 hrs; type: functional; conditions: OVCAR-4, 48 h, read-out: GI; outline: as §2
[6] = Growth inhibition of human NCI-ADR-RES cells at 10 uM after 48 hrs; type: functional; conditions: read-out: GI; outline: as §2
KM12 = experiment: Growth inhibition of human KM12 cells at 10 uM after 48 hrs; type: functional; conditions: KM12, 48 h, read-out: GI; outline: as §2
NCI-H23 = experiment: Growth inhibition of human NCI-H23 cells at 10 uM after 48 hrs; type: functional; conditions: NCI-H23, 48 h, read-out: GI; outline: as §2
SN12C = experiment: Growth inhibition of human SN12C cells at 10 uM after 48 hrs; type: functional; conditions: read-out: GI; outline: as §1
MCF7 = experiment: Growth inhibition of human MCF7 cells at 10 uM after 48 hrs; type: functional; conditions: MCF7, 48 h, read-out: GI; outline: as §2
SR = experiment: Growth inhibition of human SR cells at 10 uM after 48 hrs; type: functional; conditions: read-out: GI; outline: as §1
CAKI-1 = experiment: Growth inhibition of human CAKI-1 cells at 10 uM after 48 hrs; type: functional; conditions: CAKI-1, 48 h, read-out: GI; outline: as §2
DU-145 = experiment: Growth inhibition of human DU145 cells at 10 uM after 48 hrs; type: functional; conditions: DU-145, 48 h, read-out: GI; outline: as §2
[7] = Growth inhibition of human UO31 cells at 10 uM after 48 hrs; type: functional; conditions: UO-31, 48 h, read-out: GI; outline: as §1
K562 = experiment: Growth inhibition of human K562 cells at 10 uM after 48 hrs; type: functional; conditions: K562, 48 h, read-out: GI; outline: as §2
CCRF-CEM = experiment: Growth inhibition of human CCRF-CEM cells at 10 uM after 48 hrs; type: functional; conditions: read-out: GI; outline: as §2
SK-MEL-2 = experiment: Growth inhibition of human SK-MEL-2 cells at 10 uM after 48 hrs; type: functional; conditions: SK-MEL-2, 48 h, read-out: GI; outline: as §1
[8] = Growth inhibition of human RXF393 cells at 10 uM after 48 hrs; type: functional; conditions: RXF 393, 48 h, read-out: GI; outline: as §2
[9] = Growth inhibition of human SF539 cells at 10 uM after 48 hrs; type: functional; conditions: SF-539, 48 h, read-out: GI; outline: as §1

In the case of `Nc1nc2c(c(-c3ccc(Cl)cc3)n1)CCC/C2=C\c1ccc(Cl)cc1`, the inhibition of growth at 10 µM (SK-MEL-28) was < 30%, the inhibition of growth at 10 µM (OVCAR-8) was 58.8% and the inhibition of growth at 10 µM (SW-620) was 81.1%. For the same compound, the inhibition of growth at 10 µM (SNB-75) was < 30%, the GI50 [1] was 12.3 µM and the LC50 [1] was 95 µM. The TGI [1] was 51.2 µM, the inhibition of growth at 10 µM (786-0) was < 30% and the inhibition of growth at 10 µM (T47D) was < 30%. The pIC50 (Dihydrofolate reductase) was 4.77, the inhibition of growth at 10 µM (TK-10) was < 30% and the inhibition of growth at 10 µM (MDA-MB-231) was < 30%. For the same compound, the inhibition of growth at 10 µM (NCI-H226) was < 30%, the inhibition of growth at 10 µM (SF-268) was < 30% and the inhibition of growth at 10 µM (OVCAR-3) was 60.9%. For the same compound, the inhibition of growth at 10 µM (HT-29) was 92.3%, the inhibition of growth at 10 µM (HL-60(TB)) was 35.2% and the inhibition of growth at 10 µM (PC-3) was < 30%. The inhibition of growth at 10 µM (MOLT-4) was 35.1%, the inhibition of growth at 10 µM [2] was < 30% and the inhibition of growth at 10 µM [3] was < 30%. For the same compound, the inhibition of growth at 10 µM (NCI-H322M) was < 30%, the inhibition of growth at 10 µM (SK-OV-3) was < 30% and the inhibition of growth at 10 µM (IGROV-1) was < 30%. For the same compound, the inhibition of growth at 10 µM [4] was < 30%, the inhibition of growth at 10 µM (SNB-19) was < 30% and the inhibition of growth at 10 µM [5] was < 30%. For the same compound, the inhibition of growth at 10 µM [6] was < 30%, the inhibition of growth at 10 µM (KM12) was 97.7% and the inhibition of growth at 10 µM (NCI-H23) was 38.9%. The inhibition of growth at 10 µM (SN12C) was < 30%, the inhibition of growth at 10 µM (MCF7) was 66.9% and the inhibition of growth at 10 µM (SR) was 79.2%. For the same compound, the inhibition of growth at 10 µM (CAKI-1) was < 30%, the inhibition of growth at 10 µM (DU-145) was < 30% and the inhibition of growth at 10 µM [7] was 32.2%. For the same compound, the inhibition of growth at 10 µM (K562) was 56.5%, the inhibition of growth at 10 µM (CCRF-CEM) was < 30% and the inhibition of growth at 10 µM (SK-MEL-2) was < 30%. For the same compound, the inhibition of growth at 10 µM [8] was 65.5% and the inhibition of growth at 10 µM [9] was < 30%.
